Key:
PBMC [1] = assay: Drug level in human phytohemagglutininin-activated PBMC assessed as apricitabine monophosphate level at 2.6 uM after 24 hrs; assay type: ADME, cell-based
In short: (§1)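 Single healthy donor PBMC from Ficoll-type separation with hypotonic erythrocyte lysis, cultured in RPMI 1640 + 10% heat-inactivated FBS and stimulated 72 h with PHA-M 5 μg/ml plus IL-2 10 U/ml. Seeded at 0.75 × 10⁶ cells/ml and exposed 24 h to 2.6 μM ³H-labelled nucleoside alone. Cells washed cold, extracted in 60% methanol, analysed by C18 reverse-phase HPLC (7.5 mM NaH2PO4, pH 6.8) with online radioactivity detection. Parent and MP/DP/TP expressed as μM (1 pmol/10⁶ cells ≈ 1 μM).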

[2] = test system: Human immunodeficiency virus; assay: Antiviral activity against HIV in T cells assessed as inhibition of viral replication; assay type: functional, organism-based; conditions: Human immunodeficiency virus 1, T-cell
PBMC [3] = assay: Drug level in human phytohemagglutininin-activated PBMC at 2.6 uM after 24 hrs; assay type: ADME, cell-based; in short: as §1
[4] = test system: Human immunodeficiency virus; assay: Antiviral activity against HIV in PBMCs assessed as inhibition of viral replication; assay type: functional, organism-based; conditions: Human immunodeficiency virus 1
[5] = test system: Human immunodeficiency virus 1; assay: Antiviral activity against HIV1 with reverse transcriptase M184V mutation in human phytohemagglutininin-activated PBMC assessed as inhibition of viral replication; assay type: functional, organism-based
In short: (§2)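 PBMC from one healthy donor, stimulated 3 days with PHA (5 μg/ml) plus IL-2 (10 U/ml), infected with HIV-1 M184V at MOI 0.02 for 3 h at 37°C, washed, 2 × 10⁵ cells/well into drug-containing medium. Half the medium renewed with drug at day 4. Day 7 supernatant RT activity measured on poly(rA)(dT) with [³H]dTTP. Triplicates.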

PBMC [6] = assay: Drug level in human phytohemagglutininin-activated PBMC assessed as apricitabine triphosphate level at 2.6 uM after 24 hrs; assay type: ADME, cell-based; in short: as §1
PBMC [7] = assay: Drug level in human phytohemagglutininin-activated PBMC assessed as apricitabine diphosphate level at 2.6 uM after 24 hrs; assay type: ADME, cell-based; in short: as §1
PBMC [8] = assay: Drug level in human resting PBMC at 2.6 uM after 24 hrs; assay type: ADME, cell-based
In short: (§3)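 Unstimulated PBMC from a single healthy donor, cultured in RPMI 1640 + 10% heat-inactivated FBS, seeded at 1.0 × 10⁶ cells/ml and incubated 24 h with 2.6 μM ³H-labelled nucleoside alone. Cold PBS washes, 60% methanol extraction at −20°C overnight, C18 reverse-phase HPLC (7.5 mM sodium dihydrogen phosphate, pH 6.8) with online radiodetection. Intracellular parent, MP, DP, TP reported as μM (1 pmol/10⁶ cells ≈ 1 μM).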

PBMC [9] = assay: Drug level in human resting PBMC assessed as apricitabine triphosphate level at 2.6 uM after 24 hrs; assay type: ADME, cell-based; in short: as §3
PBMC [10] = assay: Drug level in human resting PBMC assessed as apricitabine diphosphate level at 2.6 uM after 24 hrs; assay type: ADME, cell-based; in short: as §3
PBMC [11] = assay: Drug level in human resting PBMC assessed as apricitabine monophosphate level at 2.6 uM after 24 hrs; assay type: ADME, cell-based; in short: as §3
PBMC [12] = assay: Drug level in human phytohemagglutininin-activated PBMC assessed as Lamivudine diphosphate level at 2.6 uM after 24 hrs; assay type: ADME, cell-based; in short: as §1
PBMC [13] = assay: Drug level in human resting PBMC assessed as Lamivudine diphosphate level at 2.6 uM after 24 hrs; assay type: ADME, cell-based; in short: as §3
[14] = test system: Human immunodeficiency virus 1; assay: Antiviral activity against HIV1 with reverse transcriptase M184V mutation in human phytohemagglutininin-activated PBMC assessed as inhibition of viral replication at 60 uM; assay type: functional; in short: as §2
[15] = test system: Human immunodeficiency virus 1; assay: Antiviral activity against HIV1 with reverse transcriptase M184V mutation in human phytohemagglutininin-activated PBMC assessed as inhibition of viral replication at 200 uM; assay type: functional; in short: as §2
PBMC [16] = assay: Drug level in human resting PBMC assessed as Lamivudine monophosphate level at 2.6 uM after 24 hrs; assay type: ADME, cell-based; in short: as §3
PBMC [17] = assay: Drug level in human resting PBMC assessed as Lamivudine triphosphate level at 2.6 uM after 24 hrs; assay type: ADME, cell-based; in short: as §3
PBMC [18] = assay: Drug level in human phytohemagglutininin-activated PBMC assessed as Lamivudine triphosphate level at 2.6 uM after 24 hrs; assay type: ADME, cell-based; in short: as §1
PBMC [19] = assay: Drug level in human phytohemagglutininin-activated PBMC assessed as Lamivudine monophosphate level at 2.6 uM after 24 hrs; assay type: ADME, cell-based; in short: as §1

SMILES	Drug uptake (PBMC [1])	EC50 [2]	Drug uptake (PBMC [3])	EC50 [4]	EC50 [5]	EC90 [5]	Drug uptake (PBMC [6])	Drug uptake (PBMC [7])	Drug uptake (PBMC [8])	Drug uptake (PBMC [9])	Drug uptake (PBMC [10])	Drug uptake (PBMC [11])	Drug uptake (PBMC [12])	Drug uptake (PBMC [13])	inhibition at 60 µM [14]	inhibition at 200 µM [15]	Drug uptake (PBMC [16])	Drug uptake (PBMC [17])	Drug uptake (PBMC [18])	Drug uptake (PBMC [19])
Nc1ccn([C@H]2CO[C@@H](CO)S2)c(=O)n1 [APRICITABINE]	0.23 µM	1000 nM	1.19 µM	100 nM	1900 nM	11900 nM	0.54 µM	0.69 µM	0.39 µM	0.33 µM	0.58 µM	0.11 µM								
Nc1ccn([C@@H]2CS[C@H](CO)O2)c(=O)n1 [LAMIVUDINE]			0.18 µM		68000 nM				0.1 µM				1.66 µM	1.01 µM	45%	45%	0.12 µM	0.73 µM	0.66 µM	0.52 µM

From ChEMBL document CHEMBL1155156, “In vitro interactions between apricitabine and other deoxycytidine analogues” (Antimicrob Agents Chemother, 2007)
